Test results from ChEMBL document CHEMBL4052595, “Application of Residual Dipolar Couplings and Selective Quantitative NOE to Establish the Structures of Tetranortriterpenoids from Xylocarpus rumphii” (J Nat Prod, 2017).
The source made the active and inactive calls.

What was measured:
Assay type in all cases: functional, cell-based
[1] = test system: BT-549; assay: Growth inhibition of human BT549 cells at 10^-5 M incubated for 48 hrs by sulforhodamine B assay
How it was run: (§1)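 Run in the NCI59 one-dose cell-line screen, with each compound tested at a single concentration of 1 × 10−5 M.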

[2] = test system: T47D; assay: Growth inhibition of human T47D cells at 10^-5 M incubated for 48 hrs by sulforhodamine B assay
How it was run: (§2)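 Tested at a single concentration of 1 × 10−5 M as part of the NCI59 cell-line one-dose screen.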

[3] = test system: Hs-578T; assay: Growth inhibition of human Hs 578T cells at 10^-5 M incubated for 48 hrs by sulforhodamine B assay; how it was run: as §1
[4] = test system: MCF7; assay: Growth inhibition of human MCF7 cells at 10^-5 M incubated for 48 hrs by sulforhodamine B assay; how it was run: as §1
[5] = test system: MDA-MB-231; assay: Growth inhibition of human MDA-MB-231 cells at 10^-5 M incubated for 48 hrs by sulforhodamine B assay; how it was run: as §1
[6] = test system: DU-145; assay: Growth inhibition of human DU145 cells at 10^-5 M incubated for 48 hrs by sulforhodamine B assay; how it was run: as §1
[7] = test system: UO-31; assay: Growth inhibition of human UO31 cells at 10^-5 M incubated for 48 hrs by sulforhodamine B assay; how it was run: as §2
[8] = test system: PC-3; assay: Growth inhibition of human PC3 cells at 10^-5 M incubated for 48 hrs by sulforhodamine B assay; how it was run: as §1
[9] = test system: SN12C; assay: Growth inhibition of human SN12C cells at 10^-5 M incubated for 48 hrs by sulforhodamine B assay; how it was run: as §1
[10] = test system: TK-10; assay: Growth inhibition of human TK10 cells at 10^-5 M incubated for 48 hrs by sulforhodamine B assay; how it was run: as §2
[11] = test system: RXF 393; assay: Growth inhibition of human RXF393 cells at 10^-5 M incubated for 48 hrs by sulforhodamine B assay; how it was run: as §1
[12] = test system: ACHN; assay: Growth inhibition of human ACHN cells at 10^-5 M incubated for 48 hrs by sulforhodamine B assay; how it was run: as §1
[13] = test system: CAKI-1; assay: Growth inhibition of human Caki1 cells at 10^-5 M incubated for 48 hrs by sulforhodamine B assay; how it was run: as §1
[14] = test system: A498; assay: Growth inhibition of human A498 cells at 10^-5 M incubated for 48 hrs by sulforhodamine B assay; how it was run: as §1
[15] = test system: 786-0; assay: Growth inhibition of human 786-0 cells at 10^-5 M incubated for 48 hrs by sulforhodamine B assay; how it was run: as §1
[16] = test system: NCI/ADR-RES; assay: Growth inhibition of human NCI/ADR-RES cells at 10^-5 M incubated for 48 hrs by sulforhodamine B assay; how it was run: as §1
[17] = test system: SK-OV-3; assay: Growth inhibition of human SKOV3 cells at 10^-5 M incubated for 48 hrs by sulforhodamine B assay; how it was run: as §1
[18] = test system: OVCAR-8; assay: Growth inhibition of human OVCAR8 cells at 10^-5 M incubated for 48 hrs by sulforhodamine B assay; how it was run: as §1
[19] = test system: OVCAR-4; assay: Growth inhibition of human OVCAR4 cells at 10^-5 M incubated for 48 hrs by sulforhodamine B assay; how it was run: as §1
[20] = test system: OVCAR-5; assay: Growth inhibition of human OVCAR5 cells at 10^-5 M incubated for 48 hrs by sulforhodamine B assay; how it was run: as §1
[21] = test system: IGROV-1; assay: Growth inhibition of human IGROV1 cells at 10^-5 M incubated for 48 hrs by sulforhodamine B assay; how it was run: as §1
[22] = test system: OVCAR-3; assay: Growth inhibition of human OVCAR3 cells at 10^-5 M incubated for 48 hrs by sulforhodamine B assay; how it was run: as §1
[23] = test system: UACC-62; assay: Growth inhibition of human UACC62 cells at 10^-5 M incubated for 48 hrs by sulforhodamine B assay; how it was run: as §2
[24] = test system: SK-MEL-5; assay: Growth inhibition of human SK-MEL-5 cells at 10^-5 M incubated for 48 hrs by sulforhodamine B assay; how it was run: as §1
[25] = test system: UACC-257; assay: Growth inhibition of human UACC257 cells at 10^-5 M incubated for 48 hrs by sulforhodamine B assay; how it was run: as §2
[26] = test system: SK-MEL-28; assay: Growth inhibition of human SK-MEL-28 cells at 10^-5 M incubated for 48 hrs by sulforhodamine B assay; how it was run: as §1
[27] = test system: MDA-MB-435; assay: Growth inhibition of human MDA-MB-435 cells at 10^-5 M incubated for 48 hrs by sulforhodamine B assay; how it was run: as §1
[28] = test system: SK-MEL-2; assay: Growth inhibition of human SK-MEL-2 cells at 10^-5 M incubated for 48 hrs by sulforhodamine B assay; how it was run: as §1
[29] = test system: M14; assay: Growth inhibition of human M14 cells at 10^-5 M incubated for 48 hrs by sulforhodamine B assay; how it was run: as §1
[30] = test system: U-251; assay: Growth inhibition of human U251 cells at 10^-5 M incubated for 48 hrs by sulforhodamine B assay; how it was run: as §2
[31] = test system: LOX IMVI; assay: Growth inhibition of human LOXIMVI cells at 10^-5 M incubated for 48 hrs by sulforhodamine B assay; how it was run: as §1
[32] = test system: SNB-19; assay: Growth inhibition of human SNB19 cells at 10^-5 M incubated for 48 hrs by sulforhodamine B assay; how it was run: as §1
[33] = test system: SNB-75; assay: Growth inhibition of human SNB75 cells at 10^-5 M incubated for 48 hrs by sulforhodamine B assay; how it was run: as §1
[34] = test system: SF-539; assay: Growth inhibition of human SF539 cells at 10^-5 M incubated for 48 hrs by sulforhodamine B assay; how it was run: as §1
[35] = test system: SF-268; assay: Growth inhibition of human SF268 cells at 10^-5 M incubated for 48 hrs by sulforhodamine B assay; how it was run: as §1
[36] = test system: SF-295; assay: Growth inhibition of human SF295 cells at 10^-5 M incubated for 48 hrs by sulforhodamine B assay; how it was run: as §1
[37] = test system: SW-620; assay: Growth inhibition of human SW620 cells at 10^-5 M incubated for 48 hrs by sulforhodamine B assay; how it was run: as §2
[38] = test system: HT-29; assay: Growth inhibition of human HT-29 cells at 10^-5 M incubated for 48 hrs by sulforhodamine B assay; how it was run: as §1
[39] = test system: KM12; assay: Growth inhibition of human KM12 cells at 10^-5 M incubated for 48 hrs by sulforhodamine B assay; how it was run: as §1
[40] = test system: HCT-116; assay: Growth inhibition of human HCT116 cells at 10^-5 M incubated for 48 hrs by sulforhodamine B assay; how it was run: as §1
[41] = test system: HCT-15; assay: Growth inhibition of human HCT15 cells at 10^-5 M incubated for 48 hrs by sulforhodamine B assay; how it was run: as §1
[42] = test system: HCC 2998; assay: Growth inhibition of human HCC2998 cells at 10^-5 M incubated for 48 hrs by sulforhodamine B assay; how it was run: as §1
[43] = test system: NCI-H522; assay: Growth inhibition of human NCI-H522 cells at 10^-5 M incubated for 48 hrs by sulforhodamine B assay; how it was run: as §1
[44] = test system: COLO 205; assay: Growth inhibition of human COLO205 cells at 10^-5 M incubated for 48 hrs by sulforhodamine B assay; how it was run: as §1
[45] = test system: NCI-H460; assay: Growth inhibition of human NCI-H460 cells at 10^-5 M incubated for 48 hrs by sulforhodamine B assay; how it was run: as §1
[46] = test system: NCI-H23; assay: Growth inhibition of human NCI-H23 cells at 10^-5 M incubated for 48 hrs by sulforhodamine B assay; how it was run: as §1
[47] = test system: NCI-H322M; assay: Growth inhibition of human NCI-H322M cells at 10^-5 M incubated for 48 hrs by sulforhodamine B assay; how it was run: as §1
[48] = test system: NCI-H226; assay: Growth inhibition of human NCI-H226 cells at 10^-5 M incubated for 48 hrs by sulforhodamine B assay; how it was run: as §1
[49] = test system: HOP-62; assay: Growth inhibition of human HOP62 cells at 10^-5 M incubated for 48 hrs by sulforhodamine B assay; how it was run: as §1
[50] = test system: HOP-92; assay: Growth inhibition of human HOP92 cells at 10^-5 M incubated for 48 hrs by sulforhodamine B assay; how it was run: as §1
[51] = test system: A549; assay: Growth inhibition of human A549/ATCC cells at 10^-5 M incubated for 48 hrs by sulforhodamine B assay; how it was run: as §1
[52] = test system: EKVX; assay: Growth inhibition of human EKVX cells at 10^-5 M incubated for 48 hrs by sulforhodamine B assay; how it was run: as §1
[53] = test system: SR; assay: Growth inhibition of human SR cells at 10^-5 M incubated for 48 hrs by sulforhodamine B assay; how it was run: as §1
[54] = test system: MOLT-4; assay: Growth inhibition of human MOLT4 cells at 10^-5 M incubated for 48 hrs by sulforhodamine B assay; how it was run: as §1
[55] = test system: RPMI-8226; assay: Growth inhibition of human RPMI8226 cells at 10^-5 M incubated for 48 hrs by sulforhodamine B assay; how it was run: as §1
[56] = test system: K562; assay: Growth inhibition of human K562 cells at 10^-5 M incubated for 48 hrs by sulforhodamine B assay; how it was run: as §1
[57] = test system: CCRF-CEM; assay: Growth inhibition of human CCRF-CEM cells at 10^-5 M incubated for 48 hrs by sulforhodamine B assay; how it was run: as §1
[58] = test system: HL-60(TB); assay: Growth inhibition of human HL-60(TB) cells at 10^-5 M incubated for 48 hrs by sulforhodamine B assay
How it was run: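 Run in the NCI59 cell-line one-dose screen, with each compound tested at a single concentration of 1 × 10−5 M.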

Measured: growth inhibition (GI)

CC[C@H](C)C(=O)O[C@@H]1[C@@H]2[C@@H](OC(=O)[C@@H](C)CC)[C@@]34O[C@]2(O)[C@@](C)([C@@H](CC(=O)OC)C1(C)C)[C@H]3CC[C@]1(C)C4=CC(=O)O[C@H]1C1=CC(O)OC1=O (stereo partly specified)
inactive: all assays above

CC[C@H](C)C(=O)O[C@@H]1[C@H]2[C@@H](OC(=O)C(C)C)C(C)(C)[C@H](CC(=O)OC)[C@@]3(C)[C@H]4CC[C@]5(C)C(=CC(=O)O[C@H]5C5=CC(O)OC5=O)[C@@]14O[C@@]23O (stereo partly specified)
inactive: all assays above
